Screens (PubChem BioAssay)
A selection: hits, their analogues and other compounds. The true share with any hit is near 2.6%.
SENP7 inh = SENP7 protease inhibitors, primary screen, biochemical, luminescence, uHTS; inhibition, % at 5 µM; 330,000 tested, 1.5% active; recombinant SENP7, Z-RLRGG-aminoluciferin luminescence, 40 min; Sentrin-specific protease 7 (Homo sapiens), Q9BQF6;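 active = inhibition above about 50% at the single test dose, limit read from the data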;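 also: plate controls were DMSO with enzyme for no effect and no enzyme buffer wells for full effect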
Target sequence (Q9BQF6 706-1050 limits assumed): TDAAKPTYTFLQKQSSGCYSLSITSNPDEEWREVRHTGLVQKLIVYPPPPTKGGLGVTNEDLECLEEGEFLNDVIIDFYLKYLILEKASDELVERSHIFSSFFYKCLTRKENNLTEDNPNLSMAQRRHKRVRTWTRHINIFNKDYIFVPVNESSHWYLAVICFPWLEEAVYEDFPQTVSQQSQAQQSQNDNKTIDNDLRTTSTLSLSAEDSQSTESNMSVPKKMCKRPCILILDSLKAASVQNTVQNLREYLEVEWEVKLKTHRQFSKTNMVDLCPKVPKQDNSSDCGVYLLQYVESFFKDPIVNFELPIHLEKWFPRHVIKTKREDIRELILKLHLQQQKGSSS
SENP6 inh = SENP6 protease inhibitors, primary screen, biochemical, luminescence, uHTS; inhibition, % at 10 µM; 330,000 tested, 1.8% active; Sentrin-specific protease 6 (Homo sapiens), Q9GZR1; Recombinant SENP6 catalytic domain, aminoluciferin luminescence;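 active = inhibition above about 50% at the single tested dose, limit read from the data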;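 also: plate controls were DMSO wells with enzyme for no effect and DMSO wells lacking enzyme for full effect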
SENP8 block-1 = human SENP8 protease inhibitors, primary screen, biochemical, fluorescence, Nedd8 protein substrate, uHTS; recombinant SENP8; inhibition, % at 20 µM; 360,000 tested, 0.64% active; in the data active = inhibition mostly above about 40%, no sharp cut-off; inactive = mostly below about 27%
Target sequence (Q96LD8 whole entry, looked up): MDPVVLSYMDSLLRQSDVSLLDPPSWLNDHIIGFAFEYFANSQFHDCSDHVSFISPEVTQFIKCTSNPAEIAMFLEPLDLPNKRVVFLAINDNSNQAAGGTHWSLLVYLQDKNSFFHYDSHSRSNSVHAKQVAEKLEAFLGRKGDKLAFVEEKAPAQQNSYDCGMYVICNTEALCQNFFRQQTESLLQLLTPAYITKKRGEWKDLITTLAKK
UCH37 DUB inh = inhibitors of human UCH37 deubiquitinase, primary screen, biochemical, Ub-AMC cleavage, fluorescence; 330,000 tested, 0.33% active; inhibition, % (test concentration not listed); purified proteasome/UCH37;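 active = mean inhibition over replicate wells above about 20%, limit read from the data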;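 also: 0% = compound-free wells with enzyme and 100% = wells lacking proteasome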
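Material: Human UCH37 enzyme supplied as purified proteasome complex | Schedule: 30 min preincubation with enzyme, 25 min cleavage at room temperature | Detection: AMC fluorescence 355/460 nm | Measure: % inhibition of Ub-AMC cleavage fluorescence | Controls: Wells without proteasome as full block, compound-free enzyme plus substrate as uninhibited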
SENP1 FRET inh = human SENP1 catalytic domain inhibitors, primary screen, biochemical, FRET, uHTS. Sentrin-specific protease 1 (Homo sapiens), Q9P0U3. inhibition, % at 10 µM. AID 624204, 2012. recombinant SENP1 catalytic domain, CyPet-SUMO1-YPet FRET cleavage. 360,000 tested, 0.21% active;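 active = inhibition at least 30% at 10 µM, raw YFP signal under a set limit, fluorescence ratio 0.5 to 1.5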;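 also: 0% = enzyme with DMSO and 100% = no enzyme wells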
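Assay system: hSENP1 catalytic domain, recombinant. Amount: SENP1 enzyme, 20 pM final. Schedule: 50 min reaction, RT, dark. Technique: FRET, CFP and YFP emission. Control set: no-enzyme wells low, DMSO-plus-enzyme wells high control.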
SENP8 block-2 = SENP8 protease inhibitors, primary screen, biochemical, luminescence; purified SENP8, Z-RLRGG-aminoluciferin cleavage; inhibition, % at 10 µM; 330,000 tested, 1.2% active; AID 2540, 2010; in the data active = inhibition above about 50%
SENP8 conf = SENP8 protease inhibitors, retest, confirmation, biochemical, luminescence, single concentration; shares compounds with SENP7 inh; Recombinant SENP8, Z-RLRGG-aminoluciferin luminescence, 60 min; inhibition, % at 12.5 µM; 6,200 tested, 40% active;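 active = mean inhibition across replicates above about 50%, limit read from the data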
SENP6 conf = SENP6 protease inhibitors, confirmation, biochemical, luminescence, single concentration; 6,200 tested, 58% active; inhibition, % at 12.5 µM; shares compounds with SENP7 inh; recombinant SENP6, Z-RLRGG-aminoluciferin luminescence
SENP7 conf = SENP7 protease inhibitors, retest, confirmation, biochemical, luminescence, single concentration. shares compounds with SENP7 inh. recombinant SENP7, Z-RLRGG-aminoluciferin luminescence, 40 min. inhibition, % at 12.5 µM. 6,200 tested, 69% active
Casp3 SENP sel = caspase-3 protease inhibitors, confirmation, selectivity assay for SENP inhibitor project, biochemical, single concentration. shares compounds with SENP7 inh. purified caspase-3, Z-DEVD-aminoluciferin luminescence, 60 min. inhibition, % at 12.5 µM. 6,200 tested, 60% active;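 active = mean inhibition above about 50%, limit read from the data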;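 also: plate controls were enzyme with DMSO for no effect and wells without caspase-3 for full effect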
SENP luc ctr = luminescence interference (SENP counter-screen) | inhibition, % at 12.5 µM | Pre-incubated SENP8/Z-RLRGG-aminoluciferin, luciferase luminescence interference | 6,200 tested, 39% active | shares compounds with SENP7 inh | AID 488919;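 active = mean inhibition above about 50% when retested at one dose, limit read from the data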;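 also: plate controls were DMSO wells with completed reaction for no effect and substrate without enzyme for full effect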
* hit, by the source's call; i = inactive; / = no result shown.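 The calls were made as follows, unless noted: active = mean inhibition above about 50% in the one-dose retest (limit read from the data); inactive = the rest.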

SMILES | SENP7 inh | SENP6 inh | SENP8 block-1 | UCH37 DUB inh | SENP1 FRET inh | SENP8 block-2 | SENP8 conf | SENP6 conf | SENP7 conf | Casp3 SENP sel | SENP luc ctr
O=C(CC(c1cccs1)S(=O)(=O)c1ccccc1)c1ccc(F)cc1 (stereo not drawn) | 30 | 52* | 2 | 2 | 0 | 23 | 3 | -2 | 9 | 5 | 8
CC(=O)CSc1ccc(-c2nc3ccccc3[nH]2)cn1 | 73* | 78* | -138 | -6 | 0 | 48 | 70* | 67* | 88* | 86* | 72*
Cc1nn(Cc2ccccc2)c(C)c1C=NNC(=O)CNc1cccc(C(F)(F)F)c1 | / | / | / | 0 | / | / | / | / | / | / | /
CN(C)c1oc(-c2ccccc2)nc1C#N | 17 | 11 | -311 | i | -1 | -1 | / | / | / | / | /
Cn1c(=O)[nH]c(=O)c2c1nc(NN=Cc1cccnc1)n2Cc1ccc(Cl)cc1 | / | / | / | -211 | / | / | / | / | / | / | /
CCOC(=O)C1CCN(Cc2cnc(Oc3ccc(C(C)(C)C)cc3)s2)CC1 | 102* | 4 | 12 | 0 | 1 | 1 | 3 | 0 | 1 | 1 | -2
O=c1cc(-c2ccccc2)[nH]n1-c1nc2ccccc2[nH]1 | 11 | 65* | -264 | 0 | -64 | 24 | 35 | 52* | 85* | 78* | 49
N/C(=N\OC(=O)c1ccc2c(c1)OCO2)c1ccncc1 | 60* | 68* | 10 | 2 | 7 | 43 | 53* | 48 | 76* | 82* | 60*
Nc1c(N=Nc2ccccc2F)c(=O)[nH]n1-c1ccccc1 | 77* | 80* | 33 | 5 | -2 | 55* | 17 | 36 | 53* | 24 | 14
CCc1ccc(CN2CC(C(=O)O)CC2=O)cc1 (stereo not drawn) | -4 | 7 | 10 | 2 | 1 | -6 | / | / | / | / | /
c1ccc(-c2ncc(-c3ccn[nH]3)s2)cc1 | 91* | 91* | -387 | -251 | -2 | 83* | 84* | 85* | 98* | 87* | 59*
COc1ccc(C(=O)Nc2nc3ccccc3[nH]2)cc1 | 97* | 97* | 2 | 2 | -1 | 93* | 8 | 95* | 101* | 96* | 60*
Fc1ccccc1CSc1nc2ccccc2[nH]1 | 85* | 83* | 16 | 2 | 2 | 79* | 86* | 85* | 96* | 83* | 86*
CC(=O)C(=NNc1ccc(C)cc1)N1CCOCC1 | / | / | / | 10 | / | / | / | / | / | / | /
O=C(NN=Cc1cccnc1)C(=O)N1CCCCCC1 | / | / | / | 4 | / | / | / | / | / | / | /
O=C(O)c1ccc(/C=C/C(=O)c2ccc3c(c2)OCCCO3)cc1 | 43 | 60* | 14 | / | 0 | 21 | 70* | 57* | 74* | 2 | 78*
CSCCC(NC(=O)c1ccccc1)C(=O)OCC(=O)Nc1ccc(C)c(Cl)c1 (stereo not drawn) | 6 | -6 | 3 | 3 | -1 | 2 | / | / | / | / | /
O=C(O)c1csc(-c2cccs2)n1 | -4 | -8 | -8 | 0 | 2 | 57* | 2 | 2 | 2 | -2 | -1
COCCn1c(C)cc(C(=O)CSc2n[nH]c(N)n2)c1C | -7 | -5 | 22 | 0 | 0 | -9 | / | / | / | / | /
O=c1cc(-c2ccc(O)cc2)oc2cc(O)cc(O)c12 | 29 | 70* | 14 | 3 | -5 | 54* | 52* | 51* | 75* | 40 | 62*
Cc1[nH]nc(Nc2ccc(C(C)C)cc2)c1[N+](=O)[O-] | 16 | 51* | 15 | 3 | 2 | 39 | 42 | 39 | 77* | 25 | 13
Cc1cccc(C(=O)O/N=C/c2ccc(Br)cc2)c1 | 62* | 68* | 6 | / | 2 | 61* | 50 | 74* | 88* | 61* | 34
CC1=NN(C(N)=S)C(=O)C1N=Nc1ccccc1C (stereo not drawn) | 48 | -2 | 35 | 5 | 3 | 75* | 31 | 41 | 58* | 70* | 23
O=C(Cn1nnc(-c2ccccc2)n1)NN=Cc1cc([N+](=O)[O-])ccc1O | / | / | / | 9 | / | / | / | / | / | / | /
Cc1ccc(-n2cc(C(=O)c3ccccc3O)cn2)cc1 | 97* | 91* | -12 | 1 | 2 | 92* | 37 | 97* | 101* | 92* | 49
SMILES | SENP7 inh | SENP6 inh | SENP8 block-1 | UCH37 DUB inh | SENP1 FRET inh | SENP8 block-2 | SENP8 conf | SENP6 conf | SENP7 conf | Casp3 SENP sel | SENP luc ctr
O=C(Nc1cccn(Cc2c(Cl)cccc2Cl)c1=O)c1c(Cl)cccc1Cl | 6 | 18 | 10 | 1 | -5 | 11 | / | / | / | / | /
CCOc1ccc(NC(=O)CN2C(=O)NC(CCc3ccccc3)C2=O)cc1OCC (stereo not drawn) | 1 | 68* | 10 | 6 | -1 | -7 | 9 | 3 | -3 | -3 | -8
Cc1occc1C(=O)O/N=C(\N)c1ccccc1 | 93* | 94* | 11 | 3 | -4 | 91* | 94* | 95* | 102* | 98* | 94*
O=S(=O)(NCC(c1cccnc1)N1CCN(c2ccccc2)CC1)c1cccs1 (stereo not drawn) | -6 | -10 | 17 | -4 | -2 | -1 | / | / | / | / | /
O=C(Nc1sc2c(c1C(=O)O)CCCCC2)c1cccnc1 | -1 | 29 | -15 | 7 | -2 | 23 | / | / | / | / | /
CN=C1S/C(=C\c2cccc(Cl)c2Cl)C(=O)N1C | 49 | 77* | / | 9 | / | 67* | -10 | 41 | 38 | 17 | 11
Nc1nc(-c2ccc(-c3ccccc3)cc2)cs1 | 73* | -16 | -418 | -23 | 3 | 68* | 11 | 82* | 97* | 55* | 28
O=C1NCCCC1C(=O)NN=Cc1ccccc1[N+](=O)[O-] (stereo not drawn) | / | / | / | 5 | / | / | / | / | / | / | /
CC(Oc1cccc2cccnc12)C(=O)NN=Cc1ccc2c(c1)OCO2 (stereo not drawn) | / | / | / | 6 | / | / | / | / | / | / | /
